Reference: ChEMBL document CHEMBL1125241, “Structure-activity relationship of quinazolinedione inhibitors of calcium-independent phosphodiesterase” (J Med Chem, 1991)

What was measured:
Mus musculus [1] = species: Mus musculus; test: Inhibition of immobility in mouse forced swim test by peroral dose; format: functional; conditions: po, read-out: MED
Method in brief: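 Compounds were dissolved in saline and given po to mice at 1 mL/100 g. One hour later, mice were put in 1-L beakers of water at 22–24 °C, deep enough that tails could not touch the bottom. Observation followed a 2-min habituation.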

[2] = Inhibition of phosphodiesterase 4 from guinea pig lung; parameters: species or system Cavia porcellus
Method in brief: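 Guinea pig lung was homogenized in Bistris buffer (pH 6.5) with 50 μM final PMSF and centrifuged at 12000g at 4 °C. The supernatant went onto DEAE-Sepharose and was eluted with a 0.05–1.0 M sodium acetate gradient, pooling rolipram-sensitive fractions. The assay used 50 mM Tris/10 mM MgCl₂ (pH 7.5) and 1 μM final [³H]cAMP, with compound added in 4% DMSO, for 10 min at 37 °C. Reaction was stopped by boiling; [³H]5'-AMP was separated on boronate gel and counted. IC₅₀ came from 4 log concentrations, each in triplicate.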

Mus musculus [3] = species: Mus musculus; test: Inhibition of reserpine-induced hypothermia in mice by peroral dose; format: functional; conditions: po, read-out: MED
Method in brief: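 Mice were housed at 18–20 °C, given reserpine 2 mg/kg sc, and kept there 18 h. Rectal temperature was then taken, followed by saline or drug po. Temperatures were re-measured, typically at 0.5, 1.0, 2.0 and 14 h. The value is the minimal effective dose (mg/kg po) that inhibits hypothermia.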

Rattus norvegicus [4] = test: Percentage inhibition of carrageenan-induced rat foot edema at a dose of […] when administered perorally (po).; format: functional; conditions: dose 3.2 mg/kg
Rattus norvegicus [5] = test: Percentage inhibition of carrageenan-induced rat foot edema at a dose of 32 mg/kg when administered perorally (po).; format: functional
Method in brief: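 Rats were dosed po, and 1 h later 0.05 mL of 2-week-old 1% carrageenan in distilled water was injected into the plantar tissue. Paw volume was measured immediately and 3 h after injection. The increase in foot volume was the individual response.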

For `COC(=O)c1cccc(-n2c(=O)n(CC3CC4CCC3C4)c(=O)c3cccnc32)c1` (stereo not drawn), the minimal effective dose (Mus musculus [1]) was 1000 µg/kg, the IC50 [2] was 0.89 µM and the minimal effective dose (Mus musculus [3]) was 1 µg/kg.
For `CCn1c(=O)c2cccnc2n(-c2cccc(C(=O)OC)c2)c1=O`, the IC50 [2] was 25.9 µM.
`CCn1c(=O)c2ccccc2n(-c2cccc([N+](=O)[O-])c2)c1=O` [NITRAQUAZONE] showed a minimal effective dose (Mus musculus [1]) of 3200 µg/kg, an IC50 [2] of 11.4 µM and an inhibition in vivo at […] (Rattus norvegicus [4]) of 43%. For the same compound, the minimal effective dose (Mus musculus [3]) was 1 µg/kg.
Work on `COC(=O)c1cccc(-n2c(=O)n(CC3CCCC3)c(=O)c3cccnc32)c1` yielded a minimal effective dose (Mus musculus [1]) of 1000 µg/kg, an IC50 [2] of 1.52 µM and a minimal effective dose (Mus musculus [3]) of 3 µg/kg.
In the case of `COc1ccc(C2CNC(=O)C2)cc1OC1CCCC1` (stereo not drawn) [ROLIPRAM], the inhibition in vivo at 32 mg/kg (Rattus norvegicus [5]) is reported as 41%, the minimal effective dose (Mus musculus [1]) is reported as 1780 µg/kg and the IC50 [2] is reported as 0.59 µM. It also gave a minimal effective dose (Mus musculus [3]) of 0.03 µg/kg.
With `COC(=O)c1cccc(-n2c(=O)n(Cc3ccccc3)c(=O)c3ccccc32)c1` the inhibition in vivo at 32 mg/kg (Rattus norvegicus [5]) was 25%, the minimal effective dose (Mus musculus [1]) was over 32000 µg/kg and the IC50 [2] was 0.23 µM. For the same compound, the minimal effective dose (Mus musculus [3]) was 100 µg/kg.
Compound `CNC(=O)c1cccc(-n2c(=O)n(Cc3ccccc3)c(=O)c3ccccc32)c1` has an IC50 [2] of 21.4 µM.
In the case of `COC(=O)c1cccc(-n2c(=O)[nH]c(=O)c3ccccc32)c1`, the inhibition in vivo at 32 mg/kg (Rattus norvegicus [5]) is reported as 5%, the IC50 [2] is reported as over 100 µM and the minimal effective dose (Mus musculus [3]) is reported as under 320 µg/kg.
Work on `CCn1c(=O)c2ccccc2n(-c2cccc(C(=O)OC)c2)c1=O` yielded an inhibition in vivo at 32 mg/kg (Rattus norvegicus [5]) of 19% and an IC50 [2] of 3.8 µM.
Work on `COC(=O)c1cccc(-n2c(=O)n(Cc3ccccc3)c(=O)c3cccnc32)c1` yielded a minimal effective dose (Mus musculus [1]) of 10 µg/kg, an inhibition in vivo at […] (Rattus norvegicus [4]) of 50% and a minimal effective dose (Mus musculus [3]) of 10 µg/kg.
